Reference: ChEMBL document CHEMBL1149879, “Ten-membered lactones from Phomopsis sp., an endophytic fungus of Azadirachta indica” (2008)
Converted amounts (≈) assume the structure as drawn.

Key:
Type in all cases: functional
Fusarium avenaceum = test: Antifungal activity against Fusarium avenaceum YM3065 after 72 hrs by disk diffusion method
In short: (§1)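 Paper-disk diffusion. Fungi grown on PDA at 28 °C; spores mixed into melted PDA at 1 × 10^6 spores/mL and poured into plates. Compounds in 50% aqueous DMSO, serially double diluted from 500 to 15.63 µg/mL, loaded onto sterile 6 mm paper disks. Dried disks placed on agar, incubated 28 °C for 72 h, inhibition zones then measured.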

Aspergillus niger = test: Antifungal activity against Aspergillus niger YM3029 after 72 hrs by disk diffusion method; in short: as §1
Botrytis cinerea = test: Antifungal activity against Botrytis cinerea YM3061 after 72 hrs by disk diffusion method; in short: as §1
Fusarium verticillioides = test: Antifungal activity against Fusarium moniliforme YM3067 after 72 hrs by disk diffusion method; in short: as §1
Talaromyces islandicus = test: Antifungal activity against Penicillium islandicum YM3104 after 72 hrs by disk diffusion method; in short: as §1
Ophiostoma minus = test: Antifungal activity against Ophiostoma minus YM3429 after 72 hrs by disk diffusion method; in short: as §1
Bipolaris maydis = test: Antifungal activity against Helminthosporium maydis YM3076 after 72 hrs by disk diffusion method; in short: as §1

`C[C@@H]1C[C@@H](O)[C@@H](O)/C=C/C=C\C(=O)O1` was tested, and the MIC (Fusarium avenaceum) was greater than 500 µg/mL, the MIC (Aspergillus niger) was 125 µg/mL (≈ 631 µM) and the MIC (Botrytis cinerea) was 500 µg/mL (≈ 2520 µM). It also gave an MIC (Fusarium verticillioides) greater than 500 µg/mL, an MIC (Talaromyces islandicus) greater than 500 µg/mL and an MIC (Ophiostoma minus) greater than 500 µg/mL. For the same compound, the MIC (Bipolaris maydis) was 500 µg/mL (≈ 2520 µM).

Work on `CC(=O)O[C@@H]1C[C@@H](C)OC(=O)CC[C@H](O)CC1=O` yielded an MIC (Fusarium avenaceum) greater than 500 µg/mL, an MIC (Aspergillus niger) of 125 µg/mL (≈ 484 µM) and an MIC (Botrytis cinerea) of 250 µg/mL (≈ 968 µM). It also gave an MIC (Fusarium verticillioides) greater than 500 µg/mL, an MIC (Talaromyces islandicus) of 250 µg/mL (≈ 968 µM) and an MIC (Ophiostoma minus) greater than 500 µg/mL. It also gave an MIC (Bipolaris maydis) of 500 µg/mL (≈ 1940 µM).

In the case of `CC(=O)O[C@H]1/C=C/[C@@H]2O[C@@H]2C(=O)O[C@H](C)C[C@H]1O` [7ALPHA-ACETOXYMULTIPLOLIDE A], the MIC (Fusarium avenaceum) is reported as greater than 500 µg/mL, the MIC (Aspergillus niger) is reported as 125 µg/mL (≈ 488 µM) and the MIC (Botrytis cinerea) is reported as greater than 500 µg/mL. For the same compound, the MIC (Fusarium verticillioides) was greater than 500 µg/mL, the MIC (Talaromyces islandicus) was greater than 500 µg/mL and the MIC (Ophiostoma minus) was greater than 500 µg/mL. It also gave an MIC (Bipolaris maydis) greater than 500 µg/mL.

`CC(=O)O[C@@H]1C[C@@H](C)OC(=O)[C@H]2O[C@H]2/C=C/[C@@H]1O` [8ALPHA-ACETOXYMULTIPLOLIDE A] gave an MIC (Fusarium avenaceum) greater than 500 µg/mL, an MIC (Aspergillus niger) of 125 µg/mL (≈ 488 µM) and an MIC (Botrytis cinerea) of 62.5 µg/mL (≈ 244 µM). The MIC (Fusarium verticillioides) was 500 µg/mL (≈ 1950 µM), the MIC (Talaromyces islandicus) was 250 µg/mL (≈ 976 µM) and the MIC (Ophiostoma minus) was 31.2 µg/mL (≈ 122 µM). For the same compound, the MIC (Bipolaris maydis) was 500 µg/mL (≈ 1950 µM).

`C[C@@H]1C[C@@H](O)[C@@H](O)/C=C/[C@@H]2O[C@@H]2C(=O)O1` [MULTIPLOLIDE A] was tested, and the MIC (Fusarium avenaceum) was greater than 500 µg/mL, the MIC (Aspergillus niger) was 250 µg/mL (≈ 1170 µM) and the MIC (Botrytis cinerea) was greater than 500 µg/mL. The MIC (Fusarium verticillioides) was greater than 500 µg/mL, the MIC (Talaromyces islandicus) was 250 µg/mL (≈ 1170 µM) and the MIC (Ophiostoma minus) was greater than 500 µg/mL. For the same compound, the MIC (Bipolaris maydis) was 500 µg/mL (≈ 2330 µM).

In the case of NYSTATIN, the MIC (Fusarium avenaceum) is reported as 62.5 µg/mL, the MIC (Aspergillus niger) is reported as 15.6 µg/mL and the MIC (Botrytis cinerea) is reported as 31.2 µg/mL. For the same compound, the MIC (Fusarium verticillioides) was 62.5 µg/mL, the MIC (Talaromyces islandicus) was 15.6 µg/mL and the MIC (Ophiostoma minus) was 31.2 µg/mL. For the same compound, the MIC (Bipolaris maydis) was 31.2 µg/mL.
